From PubChem
Only some compounds are listed: those with a hit (about 1.6% of all), similar ones and a draw of the others.
UCH37 inh: human UCH37 deubiquitinating enzyme inhibition | inhibition, % (test concentration not listed) | actives 0.33% (n = 330,000) | purified proteasome/UCH37, Ub-AMC cleavage fluorescence | Q9Y5K5 | AID 588478;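 active = mean inhibition over replicate wells above about 20%, limit read from the data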;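 also: 0% = compound-free wells with enzyme and 100% = wells lacking proteasome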
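Assay system: Proteasome-bound UCH37. Buffer or medium: pH 7.4 Tris-HCl (50 mM) with ovalbumin, ATP-MgCl2, DTT. Incubation: 30 min preincubation with enzyme, 25 min cleavage at room temperature. Measured by: fluorescence, ex 355 nm, em 460 nm. Read-out basis: percent inhibition. Control set: wells without proteasome as full block, compound-free enzyme plus substrate as uninhibited.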
GSTO1 counter: blocks human GSTO1 in RBBP9 counter-screen; P78417; recombinant GSTO1, activity-based probe fluorescence polarization; inhibition, % at 5.96 µM; actives 1.1% (n = 300,000); AID 1974;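 active = inhibition above the campaign mean inhibition plus 3 SD, cut at about 35% in these data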;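 also: 0% = GSTO1-1 with DMSO and 100% = wells lacking GSTO1-1 enzyme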
PAD4 inh: inhibitors of human PAD4. Q9UM07. recombinant PAD4, RCA probe fluorescence polarization. inhibition, % at 6.36 µM. actives 0.41% (n = 330,000). AID 485272;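 active = percent inhibition above a cutoff equal to the mean of all tested compounds plus 3 SD, cut at about 15% in these data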;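 also: 0% = PAD4 with RCA probe and DMSO and 100% = probe without PAD4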
Fh CTSL1 inh: counter-screen for PFM18AAP inhibitors: inhibitors of F. hepatica cathepsin L1; recombinant F. hepatica cathepsin L1, Z-Leu-Arg-MCA fluorescence; inhibition, % at 5.96 µM; actives 0.49% (n = 300,000); AID 1906;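 active = inhibition above the mean of all tested compounds plus 3 SD, set per screening campaign, cut at about 17% in these data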;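 also: 0% = plate median of test compound wells and 100% = 1 µM Z-Phe-Ala-diazomethylketone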
TDP2 inh: TDP2 (human) inhibition, absorbance primary screen | AID 720702 | inhibition, % at 12.8 µM | O95551 | recombinant TDP2, T5PNP hydrolysis, p-nitrophenol absorbance 415 nm | actives 0.34% (n = 370,000);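 active = inhibition above the mean of all tested compounds plus 3 SD, set per campaign, cut at about 25% in these data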;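 also: 0% = DMSO with enzyme and 100% = buffer with substrate but no TDP2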
Target sequence (O95551 whole entry, looked up): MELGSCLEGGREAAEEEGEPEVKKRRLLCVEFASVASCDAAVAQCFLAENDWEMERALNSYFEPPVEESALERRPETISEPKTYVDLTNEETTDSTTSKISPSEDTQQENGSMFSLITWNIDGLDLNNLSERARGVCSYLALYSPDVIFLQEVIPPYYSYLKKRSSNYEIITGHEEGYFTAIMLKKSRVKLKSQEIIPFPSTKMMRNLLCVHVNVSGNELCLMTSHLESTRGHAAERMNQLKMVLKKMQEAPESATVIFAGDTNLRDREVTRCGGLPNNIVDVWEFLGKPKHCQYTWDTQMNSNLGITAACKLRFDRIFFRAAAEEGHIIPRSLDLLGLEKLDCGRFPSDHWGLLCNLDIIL
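Read-out basis: percent inhibition. System: recombinant human TDP2. Buffer or medium: Mg2+-containing Tris-HCl buffer, pH 7.5. Repeats: single replicate. Timing: reaction 2 h, 37 °C. Benchmarks: high control without enzyme, low control DMSO plus TDP2. Probe or stimulus: 5 mM T5PNP. Doses: 12.8 µM only. Measured by: epi absorbance of p-nitrophenol freed from T5PNP by hydrolysis.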
HKDC1 inh: inhibitors of human hexokinase HKDC1 | Q2TB90 | recombinant HKDC1, G6PDH/diaphorase resazurin coupled fluorescence | inhibition, % at 20 µM | actives 0.16% (n = 340,000) | AID 493160;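 active = inhibition above about 35% when tested at 20 µM, limit read from the data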;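 also: plate controls were DMSO wells with enzyme for no effect and DMSO wells lacking enzyme for full effect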
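Test system: HK5 enzyme. Quantity: 5 µg/mL HK5 final. Reagent: glucose and ATP substrates. Schedule: 90 min reaction incubation at room temperature, dark. Technique: resazurin-to-resorufin fluorescence via G6PDH and diaphorase coupling, 525/613 nm. Control set: DMSO wells with and without enzyme mix.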
TDP2 confirm: confirmation of human TDP2 inhibitors. shares compounds with TDP2 inh. recombinant human TDP2, absorbance read-out. inhibition, % at 12.8 µM. actives 22% (n = 1,100). AID 743263; in the data active = inhibition above about 25%;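 also: 0% = vehicle with enzyme and 100% = no enzyme buffer only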
* = called active by the depositor; x = no result given.

SMILES	UCH37 inh	GSTO1 counter	PAD4 inh	Fh CTSL1 inh	TDP2 inh	HKDC1 inh	TDP2 confirm
C/C(=N\NC(=O)CNC(=O)c1ccc(Br)cc1)c1ccco1	x	0	1	1	36*	-2	-9
CCC(=O)Nc1cc2[nH]c(=O)cc(C)c2cc1C	-58	5	2	0	2	6	x
O=C(Cn1cnc2ccccc21)NN=C/C(Br)=C/c1ccccc1	-1	x	x	x	x	x	x
Cc1nonc1OCCNc1ccc([N+](=O)[O-])cc1[N+](=O)[O-]	11	-3	2	1	-1	12	x
Cn1nnnc1SCC(=O)Nc1ccccc1C(=O)NCc1ccccc1	4	-7	0	-2	-3	3	x
COC(=O)c1noc(C)c1-c1ccnn1C(=O)c1ccc(C)cc1	1	1	-4	5	25*	-2	-3
CCCCN(C(C)=O)C1CC(=O)N(c2ccc(OCCC)cc2)C1=O (centres undefined)	1	6	0	-4	29*	-5	-5
NC(=O)c1sc2nc3c(c(-c4ccco4)c2c1N)CCC3	8	10	1	0	26*	4	1
CCOC(=O)c1ccccc1NC(=S)N1CCC(N2CCCCC2)CC1	2	1	2	3	34*	0	3
Cc1ccsc1C=NNC(=O)Cc1ccc(Cl)cc1	5	x	x	x	x	x	x
CC(=O)c1cc(OC(=O)N2CCOCC2)ccc1OC(=O)N1CCOCC1	0	5	0	2	75*	-2	-16
